Source: ChEMBL document CHEMBL5104104, “Inhibition of N-type calcium ion channels by tricyclic antidepressants - experimental and theoretical justification for their use for neuropathic pain” (RSC Med Chem, 2022)

Target: Voltage-dependent N-type calcium channel subunit alpha-1B (Homo sapiens, UniProt Q00975)
Assay: Inhibition of endogenous human CaV2.2 in human SH-SY5Y cells in presence of nifedipine by Calcium 4 dye based calcium influx fluorescence-imaging assay
Assay type: cell-based
Outline: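 SH-SY5Y neuroblastoma cells with endogenous Cav2.2, seeded 48 h before assay and loaded with Calcium 4 dye in HEPES buffer pH 7.4 with 0.1% BSA and 10 µM nifedipine (30 min, 37 °C). Compound preincubated 300 s. Channels then opened with 90 mM KCl plus 5 mM CaCl2, fluorescence read 300 s more. 3-fold serial dilutions from 100 µM (1% DMSO). IC50 from concentration–response curves, mean ± SEM, n = 3–5.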

Chain of Voltage-dependent N-type calcium channel subunit alpha-1B (Q00975 whole entry): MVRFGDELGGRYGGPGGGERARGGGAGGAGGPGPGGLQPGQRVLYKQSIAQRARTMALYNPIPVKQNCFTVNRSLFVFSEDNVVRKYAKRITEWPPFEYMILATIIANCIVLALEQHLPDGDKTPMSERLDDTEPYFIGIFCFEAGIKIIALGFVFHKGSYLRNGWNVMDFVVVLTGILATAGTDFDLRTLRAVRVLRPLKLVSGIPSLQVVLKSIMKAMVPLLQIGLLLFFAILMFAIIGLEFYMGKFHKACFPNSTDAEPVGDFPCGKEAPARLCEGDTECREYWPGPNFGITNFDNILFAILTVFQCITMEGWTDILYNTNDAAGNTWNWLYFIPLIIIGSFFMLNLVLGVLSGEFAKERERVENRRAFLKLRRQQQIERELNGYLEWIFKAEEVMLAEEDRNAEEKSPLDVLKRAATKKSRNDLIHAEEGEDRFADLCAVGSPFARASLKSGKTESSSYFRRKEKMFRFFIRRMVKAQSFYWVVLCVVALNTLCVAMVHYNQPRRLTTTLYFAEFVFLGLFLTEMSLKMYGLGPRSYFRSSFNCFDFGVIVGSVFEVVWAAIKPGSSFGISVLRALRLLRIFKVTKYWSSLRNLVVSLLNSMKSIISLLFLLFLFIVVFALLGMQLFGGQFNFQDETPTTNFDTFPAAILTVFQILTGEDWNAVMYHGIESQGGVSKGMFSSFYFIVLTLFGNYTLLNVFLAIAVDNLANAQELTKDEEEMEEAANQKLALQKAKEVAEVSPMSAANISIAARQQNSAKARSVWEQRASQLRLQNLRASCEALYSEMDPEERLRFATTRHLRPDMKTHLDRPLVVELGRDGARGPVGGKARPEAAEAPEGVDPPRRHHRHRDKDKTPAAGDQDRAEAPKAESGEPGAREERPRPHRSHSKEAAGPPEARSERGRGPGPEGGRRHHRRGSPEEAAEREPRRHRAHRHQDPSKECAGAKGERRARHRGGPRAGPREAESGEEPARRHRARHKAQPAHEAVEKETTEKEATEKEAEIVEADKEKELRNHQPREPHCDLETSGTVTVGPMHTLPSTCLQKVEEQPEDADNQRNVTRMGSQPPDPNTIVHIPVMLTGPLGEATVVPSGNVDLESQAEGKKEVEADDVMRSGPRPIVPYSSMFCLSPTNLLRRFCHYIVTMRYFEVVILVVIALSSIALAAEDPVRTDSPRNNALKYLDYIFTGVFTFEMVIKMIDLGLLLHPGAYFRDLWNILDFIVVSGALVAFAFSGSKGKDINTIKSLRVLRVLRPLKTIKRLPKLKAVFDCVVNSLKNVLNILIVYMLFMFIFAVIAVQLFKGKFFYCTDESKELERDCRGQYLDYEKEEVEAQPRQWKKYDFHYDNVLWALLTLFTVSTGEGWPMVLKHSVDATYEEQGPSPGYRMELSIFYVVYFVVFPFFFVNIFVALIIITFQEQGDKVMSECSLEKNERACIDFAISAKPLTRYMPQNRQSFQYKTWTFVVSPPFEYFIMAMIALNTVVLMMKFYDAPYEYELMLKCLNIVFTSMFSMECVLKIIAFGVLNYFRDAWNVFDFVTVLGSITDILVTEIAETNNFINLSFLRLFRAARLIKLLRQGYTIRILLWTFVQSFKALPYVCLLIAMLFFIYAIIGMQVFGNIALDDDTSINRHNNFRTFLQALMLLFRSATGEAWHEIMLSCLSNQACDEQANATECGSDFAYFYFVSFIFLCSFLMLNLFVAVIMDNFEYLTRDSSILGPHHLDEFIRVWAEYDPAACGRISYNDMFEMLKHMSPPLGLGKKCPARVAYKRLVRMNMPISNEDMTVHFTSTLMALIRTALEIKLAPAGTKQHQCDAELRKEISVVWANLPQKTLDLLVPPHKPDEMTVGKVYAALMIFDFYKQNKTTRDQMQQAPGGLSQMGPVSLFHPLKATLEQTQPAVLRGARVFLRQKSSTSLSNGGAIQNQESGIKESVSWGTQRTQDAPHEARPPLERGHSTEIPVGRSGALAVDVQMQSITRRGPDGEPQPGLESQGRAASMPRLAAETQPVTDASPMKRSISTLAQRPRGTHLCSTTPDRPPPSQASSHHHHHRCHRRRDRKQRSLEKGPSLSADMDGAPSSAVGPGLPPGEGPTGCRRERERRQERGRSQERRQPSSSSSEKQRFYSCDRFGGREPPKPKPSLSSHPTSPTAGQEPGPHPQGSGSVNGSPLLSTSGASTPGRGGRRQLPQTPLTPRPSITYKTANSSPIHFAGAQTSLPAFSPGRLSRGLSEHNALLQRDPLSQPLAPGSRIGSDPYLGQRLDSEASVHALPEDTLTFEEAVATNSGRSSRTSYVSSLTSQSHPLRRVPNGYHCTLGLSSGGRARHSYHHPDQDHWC

SMILES | IC50 [µM]
OCCN1CCN(CCCN2c3ccccc3C=Cc3ccccc32)CC1 [OPIPRAMOL] | 24
CC(CN(C)C)CN1c2ccccc2CCc2ccccc21 (stereo not drawn) [TRIMIPRAMINE] | 11
CN(C)CCC=C1c2ccccc2C=Cc2ccccc21 [CYCLOBENZAPRINE] | 10
CN(C)CCCN1c2ccccc2CCc2ccccc21 [IMIPRAMINE] | 22
Clc1ccc2c(c1)C(N1CCNCC1)=Nc1ccccc1O2 [AMOXAPINE] | 27
CN(C)CCCN1c2ccccc2CCc2ccc(Cl)cc21 [CLOMIPRAMINE] | 9
CC(CN1c2ccccc2Sc2ccccc21)N(C)C (stereo not drawn) [PROMETHAZINE] | 18
CNCCCN1c2ccccc2CCc2ccccc21 [DESIPRAMINE] | 11
CNCCC=C1c2ccccc2CCc2ccccc21 [NORTRIPTYLINE] | 10
CN(C)CC/C=C1\c2ccccc2COc2ccccc21 [E-DOXEPIN] | 18
CNCCCC12CCC(c3ccccc31)c1ccccc12 [MAPROTILINE] | 10
CNCCCC1c2ccccc2C=Cc2ccccc21 [PROTRIPTYLINE] | 14
CN(C)CCC=C1c2ccccc2CCc2ccccc21 [AMITRIPTYLINE] | 12
